According to publication PMC9314948 (Diabetes, Obesity & Metabolism, 2022):
“And” between values parts separate entries of the source, which are not always exact repeats. Equal values may be shown once.

What was measured:
obese women [1] = assay: Study A: body weight, caloric intake and waist circumference; assay type: in vivo, human; settings: not significant vs placebo (1.24%)
obese women [2] = assay: Study B: caloric intake and body weight; assay type: in vivo, human
Method in brief: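 Double-blind crossover in inpatient obese women with six randomized sequences of three 4-day regimens separated by 5-day washouts: placebo/placebo, 2.5/2.0 mg, or 2.5 mg/placebo, given SC 1 h before breakfast and lunch. Meals are weighed before and after eating, and snacks are allowed 18:00-midnight. Subjects are weighed each morning before breakfast in underwear or scrubs. ITT analysis uses MMRM for intake and ANCOVA for weight change, with two-sided p.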

[3] = Study A: accumulation of plasma bremelanotide concentration; assay type: in vivo, human; settings: plasma 1 h after first dose of the day, SC 3 times daily
Method in brief: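 Day 1 doses are 1.25 mg then 1.0 mg twice; later days are 2.5 mg then 2.0 mg twice. Plasma is sampled 1 h after the first daily dose on days 2, 8 and 15. Day 8/day 2 and day 15/day 2 ratios are computed, with accumulation defined as mean ratio 95% CI >1.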

[4] = Study B: pharmacokinetics of SC bremelanotide; assay type: in vivo, human; settings: mean ± SD; for Cavg (D1) / Cmax (D1) / Cavg / RACC3.5 (ratio of day 4/day 1 concentrations 3.5 h postdose) / Tmax / Cmax: Study B; for Cmax (D1) / AUC(0-t) / Cmax: plasma; for Cavg: full dosing interval; for AUC(0-t): AUC0−3.5, Study B
Method in brief: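 A further sample is taken on day 4 at 3.5 h postdose. Plasma levels are measured by HPLC-MS/MS and analysed non-compartmentally. RACC3.5 is the day 4/day 1 ratio at 3.5 h postdose.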

obese women [5] = assay: Study A: adverse events; assay type: in vivo, human; settings: across Study A and Study B, subjects receiving bremelanotide
Method in brief: (§1)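 Treatment-emergent AEs, including SAEs, are recorded throughout both inpatient placebo-controlled, double-blind SC trials in premenopausal obese women, alongside vital signs, ECG, clinical laboratory tests and physical examination. The safety population is all randomized subjects given ≥1 dose.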

obese women [6] = assay: Study B: adverse events; assay type: in vivo, human
Method in brief: as §1

obese women [7] = assay: Study A: blood pressure; assay type: in vivo, human; settings: over the course of the study, also seen with placebo
Method in brief: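 Study A, three-times-daily SC dosing for 15 days. Blood pressure is taken at screening, on the 2 days before dosing, on the day after dosing, and 15 min predose and 1 h postdose at each dose on days 1-15, with subjects seated ≥5 min. Continuation requires systolic <155 and diastolic <95 mmHg. Post- vs predose changes are summarized descriptively by visit and treatment.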

obese women [8] = assay: Study B: blood pressure withdrawal criteria; assay type: in vivo, human; settings: 2.5 mg/2.0 mg dosing regimen
Method in brief: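 Crossover regimen of 2.5 mg SC 1 h before breakfast and 2.0 mg 1 h before lunch over a 4-day period. Blood pressure is measured daily pre- and postdose after ≥5 min seated. Subjects are withdrawn unless systolic <155 mmHg and diastolic <95 mmHg at all assessments.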

murine model = settings: ref Palatin Technologies, Inc. data on file; cited from earlier work
rat model = settings: ref Palatin Technologies, Inc. data on file; cited from earlier work
[9] = once-daily (2.5 mg/0 mg) SC, dose 1, n = 17-22
[10] = once-daily (2.5 mg/0 mg) SC, n = 17-22
[11] = twice-daily (2.5 mg/2.0 mg) SC, dose 1, n = 19-20
[12] = twice-daily (2.5 mg/2.0 mg) SC, n = 19-20
[13] = human, in vivo, sc, once-daily (2.5 mg/0 mg) SC, n = 17-22
[14] = human, in vivo, sc, twice-daily (2.5 mg/2.0 mg) SC, n = 19-20
[15] = once-daily (2.5 mg/0 mg) SC, 4-day period, n = 22
[16] = twice-daily (2.5 mg/2.0 mg) SC, 4-day period, n = 20

SMILES: CCCC[C@H](NC(C)=O)C(=O)N[C@H]1CC(=O)NCCCC[C@@H](C(=O)O)NC(=O)[C@H](Cc2c[nH]c3ccccc23)NC(=O)[C@H](CCCNC(=N)N)NC(=O)[C@@H](Cc2ccccc2)NC(=O)[C@H](Cc2c[nH]cn2)NC1=O [bremelanotide]
- Mean decrease in waist circumference from baseline to day 16 (obese women [1]): 1.63%
- Daily caloric intake versus placebo (obese women [2]; once or twice daily, all four treatment days, p < 0.001): significantly lower
- Weight loss after 4 days versus placebo (obese women [2]; once-daily (2.5 mg/0 mg) SC, p = .0805): numerically greater than weight loss observed in placebo‐treated subjects, but the difference did not reach statistical significance
- Mean weight loss from baseline after 4 days (obese women [2]; twice-daily (2.5 mg/2.0 mg) SC, ITT, placebo 0.9 kg, p < .001): 1.7 kg
- Mean ratio of day 8/day 2 bremelanotide concentrations [3]: 1.0
- Mean ratio of day 15/day 2 bremelanotide concentrations [3]: 1.1
- Cavg (D1) [4, 9]: 51.6 ± 10.1 ng/mL
- Cmax (D1) [4, 9]: 75.1 ± 16.1 ng/mL
- Cavg [4, 10]: 25.2 ± 4.7 ng/mL
- RACC3.5 (ratio of day 4/day 1 concentrations 3.5 h postdose) [4, 10]: 1.0 ± 0.3
- Tmax [4, 10]: 1.0 ± 0.3 h
- Cavg (D1) [4, 11]: 50.2 ± 9.4 ng/mL
- Cmax (D1) [4, 11]: 75.2 ± 16.3 ng/mL
- Cavg [4, 12]: 41.7 ± 9.3 ng/mL
- RACC3.5 (ratio of day 4/day 1 concentrations 3.5 h postdose) [4, 12]: 1.0 and 1.0 ± 0.1
- AUC(0-t) [4, 13]: 181 ± 35.4 ng·h/mL
- AUC(0-t) [4, 14]: 176 ± 32.6 ng·h/mL
- Cmax [4, 13]: 75.1 ± 16.1 ng/mL
- Cmax [4, 14]: 83.8 ± 15.6 ng/mL
- Tmax ([4]; human, in vivo, sc, t max (D1), once-daily (2.5 mg/0 mg) SC, dose 1, n = 17-22): 1 ± 0.3 h
- Tmax ([4]; human, in vivo, sc, t max (D1), twice-daily (2.5 mg/2.0 mg) SC, dose 1, n = 19-20): 0.9 ± 0.4 h
- Tmax ([4]; human, in vivo, sc, t max, twice-daily (2.5 mg/2.0 mg) SC, n = 19-20): 3.3 ± 2 h
- Subjects experiencing nausea (obese women [5]): 18% to 30
- AE leading to treatment discontinuation: Nausea (obese women [6]; [15]): 1 (4.5) n (%)
- AE leading to treatment discontinuation: Vomiting (obese women [6]; [15]): 1 (4.5) n (%)
- AE: Decreased appetite (obese women [6]; [15]): 2 (9.1) n (%)
- AE: Ephelides (obese women [6]; [15]): 0 n (%)
- AE: Feeling hot (obese women [6]; [15]): 2 (9.1) n (%)
- AE: Flatulence (obese women [6]; [15]): 1 (4.5) n (%)
- AE: Flushing (obese women [6]; [15]): 4 (18.2) n (%)
- AE: Headache (obese women [6]; [15]): 2 (9.1) n (%)
- AE: Injection site erythema (obese women [6]; [15]): 9 (40.9) n (%)
- AE: Injection site pain (obese women [6]; [15]): 7 (31.8) n (%)
- AE: Injection site pruritus (obese women [6]; [15]): 2 (9.1) n (%)
- AE: Injection site reaction (obese women [6]; [15]): 16 (72.7) n (%)
- AE: Injection site swelling (obese women [6]; [15]): 2 (9.1) n (%)
- AE: Libido increased (obese women [6]; [15]): 3 (13.6) n (%)
- AE: Nausea (obese women [6]; [15]): 4 (18.2) n (%)
- AE: Pigmentation disorder (obese women [6]; [15]): 6 (27.3) n (%)
- AE: Procedural dizziness (obese women [6]; [15]): 2 (9.1) n (%)
- AE: Skin hyperpigmentation (obese women [6]; [15]): 0 n (%)
- AE: Vessel puncture site haemorrhage (obese women [6]; [15]): 0 n (%)
- Subjects experiencing an AE leading to treatment discontinuation (obese women [6]; [15]): 2 (9.1) n (%)
- Subjects experiencing ≥1 AE (obese women [6]; [15]): 21 (95.5) n (%)
- Subjects experiencing ≥1 AE: Mild (obese women [6]; [15]): 21 (95.5) n (%)
- Subjects experiencing ≥1 AE: Moderate (obese women [6]; [15]): 4 (18.2) n (%)
- Subjects experiencing ≥1 AE: Severe (obese women [6]; [15]): 0 n (%)
- Subjects experiencing ≥1 treatment‐related AE (obese women [6]; [15]): 21 (95.5) n (%)
- Treatment‐related AE: Decreased appetite (obese women [6]; [15]): 2 (9.1) n (%)
- Treatment‐related AE: Ephelides (obese women [6]; [15]): 0 n (%)
- Treatment‐related AE: Feeling hot (obese women [6]; [15]): 2 (9.1) n (%)
- Treatment‐related AE: Flatulence (obese women [6]; [15]): 1 (4.5) n (%)
- Treatment‐related AE: Flushing (obese women [6]; [15]): 4 (18.2) n (%)
- Treatment‐related AE: Headache (obese women [6]; [15]): 2 (9.1) n (%)
- Treatment‐related AE: Injection site erythema (obese women [6]; [15]): 9 (40.9) n (%)
- Treatment‐related AE: Injection site pain (obese women [6]; [15]): 7 (31.8) n (%)
- Treatment‐related AE: Injection site pruritus (obese women [6]; [15]): 2 (9.1) n (%)
- Treatment‐related AE: Injection site reaction (obese women [6]; [15]): 16 (72.7) n (%)
- Treatment‐related AE: Injection site swelling (obese women [6]; [15]): 2 (9.1) n (%)
- Treatment‐related AE: Libido increased (obese women [6]; [15]): 3 (13.6) n (%)
- Treatment‐related AE: Nausea (obese women [6]; [15]): 4 (18.2) n (%)
- Treatment‐related AE: Pigmentation disorder (obese women [6]; [15]): 6 (27.3) n (%)
- Treatment‐related AE: Skin hyperpigmentation (obese women [6]; [15]): 0 n (%)
- Number of SAEs reported (in a single subject) (obese women [6]; once-daily bremelanotide, nausea, vomiting, hypersensitivity, dizziness, headache): Five
- AE leading to treatment discontinuation: Vomiting (obese women [6]; [16]): 1 (5.0) n (%)
- AE: Decreased appetite (obese women [6]; [16]): 0 n (%)
- AE: Ephelides (obese women [6]; [16]): 2 (10.0) n (%)
- AE: Feeling hot (obese women [6]; [16]): 0 n (%)
- AE: Flatulence (obese women [6]; [16]): 3 (15.0) n (%)
- AE: Flushing (obese women [6]; [16]): 3 (15.0) n (%)
- AE: Headache (obese women [6]; [16]): 4 (20.0) n (%)
- AE: Injection site erythema (obese women [6]; [16]): 5 (25.0) n (%)
- AE: Injection site pain (obese women [6]; [16]): 8 (40.0) n (%)
- AE: Injection site pruritus (obese women [6]; [16]): 3 (15.0) n (%)
- AE: Injection site reaction (obese women [6]; [16]): 20 (100) n (%)
- AE: Injection site swelling (obese women [6]; [16]): 2 (10.0) n (%)
- AE: Libido increased (obese women [6]; [16]): 2 (10.0) n (%)
- AE: Nausea (obese women [6]; [16]): 4 (20.0) n (%)
- AE: Pigmentation disorder (obese women [6]; [16]): 2 (10.0) n (%)
- AE: Procedural dizziness (obese women [6]; [16]): 0 n (%)
- AE: Skin hyperpigmentation (obese women [6]; [16]): 3 (15.0) n (%)
- AE: Vessel puncture site haemorrhage (obese women [6]; [16]): 2 (10.0) n (%)
- Subjects experiencing an AE leading to treatment discontinuation (obese women [6]; [16]): 1 (5.0) n (%)
- Subjects experiencing ≥1 AE (obese women [6]; [16]): 20 (100) n (%)
- Subjects experiencing ≥1 AE: Mild (obese women [6]; [16]): 20 (100) n (%)
- Subjects experiencing ≥1 AE: Moderate (obese women [6]; [16]): 1 (5.0) n (%)
- Subjects experiencing ≥1 AE: Severe (obese women [6]; [16]): 0 n (%)
- Subjects experiencing ≥1 SAE (obese women [6]; [16]): 0
- Subjects experiencing ≥1 treatment‐related AE (obese women [6]; [16]): 20 (100) n (%)
- Treatment‐related AE: Decreased appetite (obese women [6]; [16]): 0 n (%)
- Treatment‐related AE: Ephelides (obese women [6]; [16]): 2 (10.0) n (%)
- Treatment‐related AE: Feeling hot (obese women [6]; [16]): 0 n (%)
- Treatment‐related AE: Flatulence (obese women [6]; [16]): 2 (10.0) n (%)
- Treatment‐related AE: Flushing (obese women [6]; [16]): 3 (15.0) n (%)
- Treatment‐related AE: Headache (obese women [6]; [16]): 3 (15.0) n (%)
- Treatment‐related AE: Injection site erythema (obese women [6]; [16]): 5 (25.0) n (%)
- Treatment‐related AE: Injection site pain (obese women [6]; [16]): 8 (40.0) n (%)
- Treatment‐related AE: Injection site pruritus (obese women [6]; [16]): 3 (15.0) n (%)
- Treatment‐related AE: Injection site reaction (obese women [6]; [16]): 20 (100.0) n (%)
- Treatment‐related AE: Injection site swelling (obese women [6]; [16]): 2 (10.0) n (%)
- Treatment‐related AE: Libido increased (obese women [6]; [16]): 2 (10.0) n (%)
- Treatment‐related AE: Nausea (obese women [6]; [16]): 3 (15.0) n (%)
- Treatment‐related AE: Pigmentation disorder (obese women [6]; [16]): 2 (10.0) n (%)
- Treatment‐related AE: Skin hyperpigmentation (obese women [6]; [16]): 3 (15.0) n (%)
- Decrease from baseline in mean systolic blood pressure (obese women [7]): < 10%
- Subjects withdrawn while receiving the regimen (obese women [8]): No subjects
- Body weight (murine model): reduced
- Food intake (murine model): reduced
- Body weight (rat model): reduced
- Food intake (rat model): reduced
